These results are taken from ChEMBL document CHEMBL1129955, “Structure-activity relationships of alkyl- and alkoxy-substituted 1,4-dihydroquinoxaline-2,3-diones: potent and systemically active antagonists for the glycine site of the NMDA receptor” (J Med Chem, 1997).

Data set [1] addresses Glutamate receptor ionotropic, NMDA 1 (Rattus norvegicus, UniProt P35439). Description: Potency for the N-methyl-D-aspartate glutamate receptor 1 glycine site by displacement of [3H]5,7-dichlorokynurenic acid (DCKA) binding in rat brain cortical membranes. It counts as cell membranes, Membrane. (In general: In a radioligand displacement assay an active substance lowers the binding of a labelled ligand.)

The nature of data set [2]: Partition coefficient (logP). It counts as physicochemical. Conditions: octanol/water.
For a further data set, the species on record is Mus musculus. Description: Anticonvulsant activity was measured by mouse maximal electroshock (MES) assay. It counts as functional. Summed up: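 Mice; compounds dissolved in 0.05 M Tris, given iv; tested at peak activity 2 min after injection (one compound with slower onset tested at 15 min). Maximal electroshock seizure protection scored; ED50 by Litchfield and Wilcoxon analysis.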
On the technique in general: In the maximal electroshock model the usual endpoint is tonic extension of the hind limbs.

Data set [3] can be described thus: Selectivity index for the inhibition of NMDA receptors was estimated by dividing Kb AMPA by Kb NMDA.
Data set [4] concerns the target T1, Glutamate receptor ionotropic, AMPA (Rattus norvegicus) (UniProt P19491+P19492+P19493+P19490). Description: Dissociation constant(Kb) for Ionotropic glutamate receptor AMPA was determined from inhibition of currents activated by 10(uM) AMPA in Xenopus oocytes expressing rat cerebral cortex poly(A)+ RNA. The data set is classed as functional, cell-based. Conditions: Oocyte.

In data set [5] the target is T1, Glutamate receptor ionotropic, AMPA (Rattus norvegicus). Description: Dissociation constant(Kb) for Ionotropic glutamate receptor AMPA as inhibition of currents activated by 10 uM AMPA in Xenopus oocytes expressing rat cerebral cortex poly(A)+ RNA. The data set is classed as functional, cell-based. Conditions: Oocyte.

Usually IC50 stands for the concentration that inhibits the measured activity by half. The low end stands for greater potency, the high end for weaker potency. On to `CCOc1c(F)cc2nc(O)c(O)nc2c1[N+](=O)[O-]`, for which the half-inhibitory concentration (IC50) in data set [1] amounted to 3.6 µM.
The same measure, in the same setting: then `COc1c(Br)cc2[nH]c(=O)c(=O)[nH]c2c1[N+](=O)[O-]`, with 0.064 µM; and `Cc1cc2nc(O)c(O)nc2cc1Cl`, with 0.78 µM.
Broadly, the logP is the decadic logarithm of the partition coefficient of the neutral form, usually between octanol and water. Read a low logP as a more hydrophilic compound. One may read the ED50 as the midpoint of the dose-response relation. A high value points to weaker potency. `Cc1c(F)cc2nc(O)c(O)nc2c1[N+](=O)[O-]`: the logP in data set [2] is 0.08. The same compound came in with a 50% effective dose (ED50) in the data set listed under Mus musculus of 1.8 mg/kg. This compound also returned a 50% inhibitory concentration (IC50) in data set [1] of 0.095 µM.
As to `O=c1[nH]c2cc3ccccc3cc2[nH]c1=O`, in data set [1], the IC50 came to 16 µM.
Same read-out and setting: then `COc1cc2nc(O)c(O)nc2cc1Br`, with 1 µM; and `CCc1cc2[nH]c(=O)c(=O)[nH]c2cc1Cl`, with 1.4 µM; and `N#Cc1cc([N+](=O)[O-])c2[nH]c(=O)c(=O)[nH]c2c1`, with 2.8 µM.
In turn, `Cc1c(Cl)cc2[nH]c(=O)c(=O)[nH]c2c1[N+](=O)[O-]` returned a logP in data set [2] of 0.49. The compound also showed a 50% inhibitory concentration (IC50) in data set [1] of 0.0047 µM.
For `COc1cc2[nH]c(=O)c(=O)[nH]c2c(O)c1OC`, in data set [1], the concentration for half-maximal inhibition (IC50) was 17 µM.
As for `CCc1cc2nc(O)c(O)nc2c([N+](=O)[O-])c1Br`, in data set [2], the lipophilicity (logP) amounted to 1.04. This compound also gave an ED50 in the data set listed under Mus musculus of 11 mg/kg. Besides, the concentration for half-maximal inhibition (IC50) in data set [1] worked out at 0.082 µM.
In the case of `O=[N+]([O-])c1c2c(cc3nc(O)c(O)nc13)CCC2`, the Selectivity index in data set [3] was 20. In data set [4], the Kb came to 17 µM.
The compound `CCc1c(Cl)cc2nc(O)c(O)nc2c1[N+](=O)[O-]` displayed an IC50 in data set [1] of 0.13 µM.
In data set [2], `Cc1cc2nc(O)c(O)nc2c([N+](=O)[O-])c1C` had a log partition coefficient (logP) of 0.58. The 50% effective dose (ED50) in the data set listed under Mus musculus is 2.6 mg/kg. The Selectivity index in data set [3] is 79. Moreover, in data set [5], the Kb was 3.1 µM. The compound further yielded an IC50 in data set [1] of 0.029 µM.
In turn, `Cc1cc([N+](=O)[O-])c2[nH]c(=O)c(=O)[nH]c2c1` displayed a concentration for half-maximal inhibition (IC50) in data set [1] of 9.3 µM.
On the same count and under the same terms, next, `Cc1c(C#N)cc2[nH]c(=O)c(=O)[nH]c2c1[N+](=O)[O-]`: 0.073 µM; `Cc1c(Cl)cc2nc(O)c(O)nc2c1N`: 0.15 µM; `COc1c(Cl)cc2[nH]c(=O)c(=O)[nH]c2c1[N+](=O)[O-]`: 0.15 µM.
On to `Cc1cc2nc(O)c(O)nc2c([N+](=O)[O-])c1Cl`, for which, in data set [2], the logP amounted to 0.44. The 50% effective dose (ED50) in the data set filed under Mus musculus turned out to be 1.9 mg/kg. The same compound yielded a concentration for half-maximal inhibition (IC50) in data set [1] of 0.045 µM.
In data set [1], `CCc1cc2[nH]c(=O)c(=O)[nH]c2cc1CC` yielded an IC50 of 1.8 µM.
In data set [2], `CCc1cc2nc(O)c(O)nc2c([N+](=O)[O-])c1Cl` showed a lipophilicity (logP) of 0.92. In the data set filed under Mus musculus, this compound had a median effective dose (ED50) of 4.5 mg/kg. Moreover, the 50% inhibitory concentration (IC50) in data set [1] stood at 0.029 µM.
For `Cc1c(C#N)cc2nc(O)c(O)nc2c1[N+](=O)[O-]`, in data set [3], the Selectivity index is 20. In data set [4], the Kb worked out at 0.59 µM.
As for `COc1cc2[nH]c(=O)c(=O)[nH]c2c(OC(C)=O)c1OC`, the IC50 in data set [1] worked out at 53 µM.
Same read-out and setting: next, `Oc1cc2nc(O)c(O)nc2cc1O`: over 100 µM.
Still for that read-out and setting: then `COc1c(F)cc2[nH]c(=O)c(=O)[nH]c2c1[N+](=O)[O-]`, with 1.9 µM; and `CCCCOc1c(F)cc2nc(O)c(O)nc2c1[N+](=O)[O-]`, with 4.3 µM; and `O=c1[nH]c2cc3c(c([N+](=O)[O-])c2[nH]c1=O)CCC3`, with 3.1 µM.
On the same count and under the same terms, next, `Oc1nc2cc3c(cc2nc1O)CCC3`: 15 µM.
In the case of `Cc1c(Br)cc2nc(O)c(O)nc2c1[N+](=O)[O-]`, the logP in data set [2] is 0.61. Further, in the data set filed under Mus musculus, the 50% effect level (ED50) was put at a dose of 2 mg/kg. Further, the 50% inhibitory concentration (IC50) in data set [1] amounted to 0.0087 µM.
For the compound `O=[N+]([O-])c1c(OCCCc2ccccc2)c(F)cc2nc(O)c(O)nc12`, the IC50 in data set [1] worked out at 4 µM.
Still for that read-out and setting: next, `CCc1cc2[nH]c(=O)c(=O)[nH]c2c([N+](=O)[O-])c1CC`: 0.16 µM; `Nc1c(F)cc2nc(O)c(O)nc2c1[N+](=O)[O-]`: 11 µM; `Oc1nc2cc3c(cc2nc1O)OCO3`: over 100 µM.
Regarding `COc1cc2[nH]c(=O)c(=O)[nH]c2cc1OC`, the IC50 in data set [1] amounted to 17 µM.
On the same count and under the same terms, then `Cc1cc2[nH]c(=O)c(=O)[nH]c2cc1C`, with 3.3 µM.
As to `Cc1c(Cl)cc2nc(O)c(O)nc2c1[N+](=O)[O-]`, the median effective dose (ED50) in the data set listed under Mus musculus came to 1.2 mg/kg. Further, in data set [3], the Selectivity index is 440. Further, the Kb in data set [5] was determined as 3.5 µM.
Consider `O=[N+]([O-])c1c(Br)c(Br)cc2nc(O)c(O)nc12`, for which, in data set [2], the log partition coefficient (logP) was 0.74. For the same compound, the 50% effective dose (ED50) in the data set filed under Mus musculus came to 7.3 mg/kg. In addition, the concentration for half-maximal inhibition (IC50) in data set [1] stood at 0.02 µM.
Compound `CCSc1c(Cl)cc2nc(O)c(O)nc2c1[N+](=O)[O-]` registered a half-inhibitory concentration (IC50) in data set [1] of 0.64 µM.
In data set [2], `O=c1[nH]c2cc(Cl)c(Cl)c([N+](=O)[O-])c2[nH]c1=O` [LICOSTINEL] showed a logP of 0.21. Further, the ED50 in the data set filed under Mus musculus was determined as 4 mg/kg. In data set [1], this compound came in with an IC50 of 0.0059 µM.
